In ChEMBL document CHEMBL4033785, “Increased Potency and Selectivity for Group III Metabotropic Glutamate Receptor Agonists Binding at Dual sites” (J Med Chem, 2018):

Experiments:
Homo sapiens [1] = species on record: Homo sapiens; assay: (§1) Selectivity ratio of EC50 for mGlu8 (unknown origin) expressed in HEK293 cells coexpressing chimeric Gq/i protein assessed as [3H]inositol phosphate accumulation to EC50 for mGlu4 (unknown origin) expressed in HEK293 cells coexpressing chimeric Gq/i protein assessed as [3H]inositol phosphate accumulation; assay type: cell-based
Procedure, shortened: (§2)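 Ratio of mGlu8 EC50 to mGlu4 EC50, both from the same functional assay. Both receptors were co-expressed in HEK293 cells with chimeric G-protein and EAAT3 and read by 3H-IP accumulation or by Fluo-4 Ca2+ release.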

[2] = molecular target: T1, Metabotropic glutamate receptor 8 (Homo sapiens, UniProt O00222); assay: Agonist activity at mGlu8 (unknown origin) expressed in HEK293 cells coexpressing chimeric Gq/i protein assessed as [3H]inositol phosphate accumulation after 30 mins by scintillation and luminescence counting method; assay type: functional, cell-based
Procedure, shortened: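 Receptor transiently co-expressed in HEK293 cells (electroporation) with chimeric G-protein and glutamate transporter EAAT3. Cells labelled overnight with 3H-myoinositol, stimulated with agonist 30 min, lysed 1 h in cold 0.1 M formic acid. 3H-IP isolated on Dowex ion exchange and counted. IP expressed relative to IP plus membrane radioactivity. Points in triplicate; EC50 from Hill-equation fit.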

[3] = molecular target: Metabotropic glutamate receptor 4 (Homo sapiens, UniProt Q14833); assay: Agonist activity at mGlu4 (unknown origin) expressed in HEK293 cells coexpressing chimeric Gq/i protein assessed as increase in intracellular calcium accumulation by Fluo-4 AM dye based fluorescence assay; assay type: functional, cell-based
[4] = molecular target: T1, Metabotropic glutamate receptor 8; assay: Agonist activity at mGlu8 (unknown origin) expressed in HEK293 cells coexpressing chimeric Gq/i protein assessed as increase in intracellular calcium accumulation by Fluo-4 AM dye based fluorescence assay; assay type: functional, cell-based
[5] = molecular target: Metabotropic glutamate receptor 6 (Homo sapiens, UniProt O15303); assay: Agonist activity at mGlu6 (unknown origin) expressed in HEK293 cells coexpressing chimeric Gq/i protein assessed as increase in intracellular calcium accumulation by Fluo-4 AM dye based fluorescence assay; assay type: functional, cell-based
[6] = molecular target: Metabotropic glutamate receptor 7 (Homo sapiens, UniProt Q14831); assay: Agonist activity at mGlu7 (unknown origin) expressed in HEK293 cells coexpressing chimeric Gq/i protein assessed as increase in intracellular calcium accumulation by Fluo-4 AM dye based fluorescence assay; assay type: functional, cell-based
Homo sapiens [7] = species on record: Homo sapiens; assay: as §1, with “increase in intracellular calcium” for “[3H]inositol phosphate”; assay type: cell-based; procedure, shortened: as §2

Metabotropic glutamate receptor 6, sequence (O15303 whole entry): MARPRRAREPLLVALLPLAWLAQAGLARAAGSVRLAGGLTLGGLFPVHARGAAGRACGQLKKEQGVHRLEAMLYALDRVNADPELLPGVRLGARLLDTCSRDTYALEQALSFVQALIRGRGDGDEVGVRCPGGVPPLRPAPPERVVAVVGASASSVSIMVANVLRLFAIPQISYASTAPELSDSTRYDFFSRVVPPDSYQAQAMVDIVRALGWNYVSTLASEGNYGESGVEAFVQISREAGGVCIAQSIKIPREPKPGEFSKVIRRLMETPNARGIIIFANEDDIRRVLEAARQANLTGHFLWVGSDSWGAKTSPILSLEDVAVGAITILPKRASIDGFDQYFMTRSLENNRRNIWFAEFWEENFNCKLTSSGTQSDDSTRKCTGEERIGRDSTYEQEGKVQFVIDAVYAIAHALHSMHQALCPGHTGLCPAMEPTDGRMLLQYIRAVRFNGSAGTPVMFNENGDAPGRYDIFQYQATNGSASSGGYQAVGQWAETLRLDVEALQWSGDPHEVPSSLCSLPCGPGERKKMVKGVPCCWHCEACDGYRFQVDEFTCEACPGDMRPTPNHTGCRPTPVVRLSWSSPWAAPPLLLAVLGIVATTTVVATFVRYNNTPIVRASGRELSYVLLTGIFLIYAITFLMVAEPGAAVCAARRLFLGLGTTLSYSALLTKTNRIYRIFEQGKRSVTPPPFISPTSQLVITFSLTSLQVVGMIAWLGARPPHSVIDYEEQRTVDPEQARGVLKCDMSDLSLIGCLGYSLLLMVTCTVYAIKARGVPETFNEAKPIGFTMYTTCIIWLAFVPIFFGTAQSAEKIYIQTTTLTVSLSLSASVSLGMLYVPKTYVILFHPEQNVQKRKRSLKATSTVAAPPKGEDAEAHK
Metabotropic glutamate receptor 4, sequence (Q14833 whole entry): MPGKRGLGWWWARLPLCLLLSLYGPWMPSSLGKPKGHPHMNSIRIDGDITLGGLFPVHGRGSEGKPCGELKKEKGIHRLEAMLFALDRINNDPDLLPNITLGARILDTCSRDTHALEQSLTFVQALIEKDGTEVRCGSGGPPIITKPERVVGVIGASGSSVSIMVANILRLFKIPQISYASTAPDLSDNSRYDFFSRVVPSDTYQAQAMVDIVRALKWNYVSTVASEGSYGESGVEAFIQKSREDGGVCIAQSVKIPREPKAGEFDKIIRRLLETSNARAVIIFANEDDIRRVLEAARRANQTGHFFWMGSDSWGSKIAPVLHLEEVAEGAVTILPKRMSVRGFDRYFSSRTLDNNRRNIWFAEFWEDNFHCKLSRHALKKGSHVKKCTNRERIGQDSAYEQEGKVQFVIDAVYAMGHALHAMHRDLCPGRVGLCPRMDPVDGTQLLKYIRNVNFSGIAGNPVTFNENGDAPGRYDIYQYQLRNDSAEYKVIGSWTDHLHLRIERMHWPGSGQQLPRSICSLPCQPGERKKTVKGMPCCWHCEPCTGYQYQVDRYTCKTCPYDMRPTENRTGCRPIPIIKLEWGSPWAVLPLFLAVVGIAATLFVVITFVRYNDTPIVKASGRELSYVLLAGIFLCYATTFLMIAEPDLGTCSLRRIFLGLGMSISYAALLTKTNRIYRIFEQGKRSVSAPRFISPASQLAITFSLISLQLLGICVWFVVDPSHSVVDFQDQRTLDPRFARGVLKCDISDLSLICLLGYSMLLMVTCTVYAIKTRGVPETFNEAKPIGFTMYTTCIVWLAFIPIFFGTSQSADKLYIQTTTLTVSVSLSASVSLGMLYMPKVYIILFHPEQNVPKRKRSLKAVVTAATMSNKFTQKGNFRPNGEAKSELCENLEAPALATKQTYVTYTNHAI
T1 sequence (O00222 whole entry): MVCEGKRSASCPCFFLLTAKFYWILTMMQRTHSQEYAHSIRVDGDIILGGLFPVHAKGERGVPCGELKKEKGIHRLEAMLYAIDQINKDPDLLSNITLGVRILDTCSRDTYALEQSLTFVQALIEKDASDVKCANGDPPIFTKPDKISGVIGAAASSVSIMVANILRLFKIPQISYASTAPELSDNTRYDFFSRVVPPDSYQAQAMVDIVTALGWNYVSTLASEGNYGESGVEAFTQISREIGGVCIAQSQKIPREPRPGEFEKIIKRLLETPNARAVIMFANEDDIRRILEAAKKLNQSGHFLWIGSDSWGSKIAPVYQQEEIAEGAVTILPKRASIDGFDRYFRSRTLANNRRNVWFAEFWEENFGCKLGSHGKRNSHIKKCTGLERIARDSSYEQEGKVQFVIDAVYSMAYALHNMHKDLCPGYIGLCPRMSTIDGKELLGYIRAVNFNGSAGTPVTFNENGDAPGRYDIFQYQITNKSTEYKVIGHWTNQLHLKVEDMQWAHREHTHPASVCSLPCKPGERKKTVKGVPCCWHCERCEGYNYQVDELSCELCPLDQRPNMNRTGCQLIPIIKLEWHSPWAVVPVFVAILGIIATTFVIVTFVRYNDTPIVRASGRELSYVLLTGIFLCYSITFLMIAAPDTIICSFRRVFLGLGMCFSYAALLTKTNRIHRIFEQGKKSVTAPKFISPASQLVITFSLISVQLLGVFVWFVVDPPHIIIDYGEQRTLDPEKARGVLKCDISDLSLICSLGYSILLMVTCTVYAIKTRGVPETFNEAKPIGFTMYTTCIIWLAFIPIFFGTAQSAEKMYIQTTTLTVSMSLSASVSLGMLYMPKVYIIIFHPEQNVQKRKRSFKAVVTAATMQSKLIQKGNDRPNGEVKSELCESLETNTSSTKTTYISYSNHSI
Metabotropic glutamate receptor 7, sequence (Q14831 whole entry): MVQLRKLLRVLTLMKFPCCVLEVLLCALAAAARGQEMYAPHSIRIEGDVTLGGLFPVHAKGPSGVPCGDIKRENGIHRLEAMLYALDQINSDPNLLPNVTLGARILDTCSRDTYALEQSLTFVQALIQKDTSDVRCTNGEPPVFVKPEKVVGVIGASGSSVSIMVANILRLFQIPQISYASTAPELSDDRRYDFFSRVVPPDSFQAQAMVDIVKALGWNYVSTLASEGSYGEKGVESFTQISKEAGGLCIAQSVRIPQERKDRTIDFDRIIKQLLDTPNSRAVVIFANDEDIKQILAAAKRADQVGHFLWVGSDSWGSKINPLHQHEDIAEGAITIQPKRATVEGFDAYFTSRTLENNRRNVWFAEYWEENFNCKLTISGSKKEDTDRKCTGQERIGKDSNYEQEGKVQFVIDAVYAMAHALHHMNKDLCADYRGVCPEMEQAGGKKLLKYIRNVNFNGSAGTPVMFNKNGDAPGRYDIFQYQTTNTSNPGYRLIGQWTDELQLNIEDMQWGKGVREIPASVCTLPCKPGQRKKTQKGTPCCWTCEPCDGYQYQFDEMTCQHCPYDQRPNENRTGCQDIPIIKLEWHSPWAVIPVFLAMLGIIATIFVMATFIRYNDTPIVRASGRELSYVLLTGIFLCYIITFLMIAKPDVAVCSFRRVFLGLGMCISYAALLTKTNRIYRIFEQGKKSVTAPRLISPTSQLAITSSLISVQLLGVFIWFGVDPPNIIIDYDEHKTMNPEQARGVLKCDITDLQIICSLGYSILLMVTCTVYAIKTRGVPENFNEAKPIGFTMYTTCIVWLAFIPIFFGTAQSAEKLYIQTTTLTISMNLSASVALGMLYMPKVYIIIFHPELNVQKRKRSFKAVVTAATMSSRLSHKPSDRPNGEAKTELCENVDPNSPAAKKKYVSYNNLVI

EC50 [2] [µM]	EC50 [3] [µM]	EC50 [4] [µM]	EC50 [5] [µM]	EC50 [6] [µM]	SMILES	Ratio EC50 (Homo sapiens [1])	Ratio EC50 (Homo sapiens [7])
5.2	–	–	–	–	N[C@@H](CCP(=O)(O)C(O)c1ccc(C(F)(F)F)o1)C(=O)O (some centres undefined)	3.1	–
–	2	2.5	4.5	> 100	COc1ccc([C@@H](O)P(=O)(O)CC[C@H](N)C(=O)O)cc1[N+](=O)[O-]	–	1.2
34	–	–	–	–	N[C@@H](CCP(=O)(O)C(O)c1ccc(C(F)(F)F)cc1)C(=O)O (some centres undefined)	2.3	–
219	–	–	–	–	N#Cc1cccc(C(O)P(=O)(O)CC[C@H](N)C(=O)O)c1 (some centres undefined)	5.3	–
–	4.5	39.8	68.4	295	N[C@@H](CCP(=O)(O)[C@@H](O)c1ccc(O)c([N+](=O)[O-])c1)C(=O)O	–	8.5
–	–	–	3.2	> 100	N[C@@H](CCP(=O)(O)Cc1cccc([N+](=O)[O-])c1)C(=O)O	5.4	2.5
–	0.5	31.4	3.6	62	N[C@@H](CCP(=O)(O)[C@H](O)c1ccc(O)c([N+](=O)[O-])c1)C(=O)O	–	61
–	2.42	34.3	0.76	39	N[C@@H](CCP(=O)(O)[C@H](O)c1cc(F)c(O)c([N+](=O)[O-])c1)C(=O)O	–	14
–	25	22.8	–	–	CCCCCCNC(c1cccc([N+](=O)[O-])c1)P(=O)(O)CC[C@H](N)C(=O)O (some centres undefined)	–	0.9
1.8	–	–	–	–	NC(c1csc([N+](=O)[O-])c1)P(=O)(O)CC[C@H](N)C(=O)O (some centres undefined)	2.2	–
–	3.4	6.9	–	–	N[C@@H](CCP(=O)(O)C(O)c1c[nH]c2ncccc12)C(=O)O (some centres undefined)	–	2
–	28	26.2	–	–	N[C@@H](CCP(=O)(O)C(O)c1ccncc1)C(=O)O (some centres undefined)	–	1
–	6.4	6.5	–	–	CCOc1cc([C@H](O)P(=O)(O)CC[C@H](N)C(=O)O)cc([N+](=O)[O-])c1O	–	1

Further lines, the compound ahead of its results:

SMILES	EC50 [2] [µM]	EC50 [3] [µM]	EC50 [4] [µM]	EC50 [5] [µM]	EC50 [6] [µM]	Ratio EC50 (Homo sapiens [1])	Ratio EC50 (Homo sapiens [7])
N[C@@H](CCP(=O)(O)C(O)c1cccc([N+](=O)[O-])c1O)C(=O)O (some centres undefined)	21.2	–	–	–	–	0.92	–
COc1ccc(C(O)P(=O)(O)CC[C@H](N)C(=O)O)cc1 (some centres undefined)	–	6.5	61	23	–	–	9.3
N[C@@H](CCP(=O)(O)C(O)c1ccc([N+](=O)[O-])cc1[N+](=O)[O-])C(=O)O (some centres undefined)	4.6	–	–	–	–	3.1	–
N[C@@H](CCP(=O)(O)C(O)c1ccc(O)c([N+](=O)[O-])c1)C(=O)O (some centres undefined)	–	1.5	73	–	–	18	48
N[C@@H](CCP(=O)(O)C(O)c1ccc(O)c(C(=O)O)c1)C(=O)O (some centres undefined)	–	15.8	40	–	–	–	2.5
N[C@@H](CCP(=O)(O)C(NCc1cccc2ccccc12)c1cccc([N+](=O)[O-])c1)C(=O)O (some centres undefined)	–	7.9	35.4	–	–	–	4.3
N[C@@H](CCP(=O)(O)C(O)c1c([N+](=O)[O-])cccc1[N+](=O)[O-])C(=O)O (some centres undefined)	2.9	–	–	–	–	1.7	–
N[C@@H](CCP(=O)(O)Cc1cccc(C(=O)O)c1)C(=O)O	511	> 100	–	–	–	2.4	–
CCOc1cc(C(O)P(=O)(O)CC[C@H](N)C(=O)O)cc([N+](=O)[O-])c1O (mixture of isomers)	–	–	20	–	–	–	2.4
COc1ccc([C@H](O)P(=O)(O)CC[C@H](N)C(=O)O)cc1[N+](=O)[O-]	–	1.7	2.2	3.9	> 100	–	1.3
N[C@@H](CCP(=O)(O)C(O)c1cc([N+](=O)[O-])ccc1O)C(=O)O (some centres undefined)	4.2	–	–	–	–	4.6	–
N[C@@H](CCP(=O)(O)C(O)c1ccnc(O)c1)C(=O)O (some centres undefined)	–	42	81	–	–	–	1.9
CCOc1cc([C@@H](O)P(=O)(O)CC[C@H](N)C(=O)O)cc([N+](=O)[O-])c1O	–	5.1	22	–	–	–	4.4
N[C@@H](CCP(=O)(O)C(O)c1cc([N+](=O)[O-])cc([N+](=O)[O-])c1O)C(=O)O (some centres undefined)	4.5	–	–	–	–	1.9	–
